Reference: ChEMBL document CHEMBL5724801, “EUbOPEN Chemogenomics Library - Multiplex” (2024)
Values joined by “and” are separate entries in the source; they are usually repeats but may differ in a detail not shown here. Equal entries are not always repeated.

Test system: HEK-293T
Assay: Multiplex assay against HEK293T
Format: toxicity, cell-based
Conditions: human
Procedure, shortened: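 Per cents of healthy-nucleus cells form the tubulin, mitochondrial-mass and membrane-permeability phenotype values. Live cells were stained at seeding with Hoechst33342, BioTracker Green Microtubule Cytoskeleton Dye, MitoTracker Red and Annexin V Alexa Fluor 680. After compound addition they were imaged on a CQ1 microscope at 37°C and 5% CO2, and CellPathfinder machine-learning gating split them into Hoechst high-intensity objects or normal cells, normal cells into healthy, pyknosed or fragmented nuclei, and pyknosed cells into mitotic or apoptotic.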

[1] = 12 h, 1 µM, compound concentration 1 uM
[2] = 12 h, 10 µM, compound concentration 10 uM
[3] = 24 h, 1 µM, compound concentration 1 uM
[4] = 24 h, 10 µM, compound concentration 10 uM
[5] = 48 h, 1 µM, compound concentration 1 uM
[6] = 48 h, 10 µM, compound concentration 10 uM

C[C@H](NC(=O)c1c(C(F)F)nn(C)c1Oc1cccc(C(F)(F)F)c1)c1ccc(C(=O)O)cc1 [PALUPIPRANT]
Population Apoptotic (%) [1]: 40% and 27% | Population Fragmented Nuclei (%) [1]: 6% | Population Healthy Nuclei (%) [1]: 80% and 83% | Population Hoechst High Intensity Objects (%) [1]: 7% and 5% | Population Membrane Permeable-Phenotype (%) [1]: 0% | Population Mitochondria Different-Phenotype (%) [1]: 44% and 60% | Population Mitotic Cells (%) [1]: 59% and 72% | Population Normal (%) [1]: 92% and 94% | Population Pyknosed Nuclei (%) [1]: 13% and 10% | Population Tubulin-Different-Phenotype (%) [1]: 28% | Total Cell Count [1]: 407 and 475 | Population Apoptotic (%) [2]: 38% and 60% | Population Fragmented Nuclei (%) [2]: 7% and 5% | Population Healthy Nuclei (%) [2]: 76% and 77% | Population Hoechst High Intensity Objects (%) [2]: 7% and 10% | Population Membrane Permeable-Phenotype (%) [2]: 0% | Population Mitochondria Different-Phenotype (%) [2]: 55% and 68% | Population Mitotic Cells (%) [2]: 61% and 40% | Population Normal (%) [2]: 92% and 89% | Population Pyknosed Nuclei (%) [2]: 16% and 17% | Population Tubulin-Different-Phenotype (%) [2]: 40% and 27% | Total Cell Count [2]: 371 and 293 | Population Apoptotic (%) [3]: 36% and 46% | Population Fragmented Nuclei (%) [3]: 9% and 7% | Population Healthy Nuclei (%) [3]: 80% and 83% | Population Hoechst High Intensity Objects (%) [3]: 5% and 4% | Population Membrane Permeable-Phenotype (%) [3]: 1% and 0% | Population Mitochondria Different-Phenotype (%) [3]: 27% and 35% | Population Mitotic Cells (%) [3]: 63% and 53% | Population Normal (%) [3]: 94% and 95% | Population Pyknosed Nuclei (%) [3]: 10% and 9% | Population Tubulin-Different-Phenotype (%) [3]: 18% and 19% | Total Cell Count [3]: 527 and 604 | Population Apoptotic (%) [4]: 26% and 55% | Population Fragmented Nuclei (%) [4]: 9% and 7% | Population Healthy Nuclei (%) [4]: 74% and 79% | Population Hoechst High Intensity Objects (%) [4]: 3% and 7% | Population Membrane Permeable-Phenotype (%) [4]: 0% | Population Mitochondria Different-Phenotype (%) [4]: 46% and 52% | Population Mitotic Cells (%) [4]: 73% and 44% | Population Normal (%) [4]: 96% and 92% | Population Pyknosed Nuclei (%) [4]: 16% and 13% | Population Tubulin-Different-Phenotype (%) [4]: 29% and 19% | Total Cell Count [4]: 465 and 353 | Population Apoptotic (%) [5]: 25% and 21% | Population Fragmented Nuclei (%) [5]: 13% and 14% | Population Healthy Nuclei (%) [5]: 79% and 78% | Population Hoechst High Intensity Objects (%) [5]: 2% and 4% | Population Membrane Permeable-Phenotype (%) [5]: 1% and 0% | Population Mitochondria Different-Phenotype (%) [5]: 17% and 18% | Population Mitotic Cells (%) [5]: 75% and 78% | Population Normal (%) [5]: 97% and 95% | Population Pyknosed Nuclei (%) [5]: 7% and 6% | Population Tubulin-Different-Phenotype (%) [5]: 13% and 9% | Total Cell Count [5]: 916 and 867 | Population Apoptotic (%) [6]: 29% and 28% | Population Fragmented Nuclei (%) [6]: 18% and 15% | Population Healthy Nuclei (%) [6]: 75% and 77% | Population Hoechst High Intensity Objects (%) [6]: 1% and 3% | Population Membrane Permeable-Phenotype (%) [6]: 1% and 0% | Population Mitochondria Different-Phenotype (%) [6]: 24% and 28% | Population Mitotic Cells (%) [6]: 70% and 71% | Population Normal (%) [6]: 98% and 96% | Population Pyknosed Nuclei (%) [6]: 6% | Population Tubulin-Different-Phenotype (%) [6]: 16% and 17% | Total Cell Count [6]: 821 and 554

CC[C@@H](C)Nc1nc(C)nc2c(-c3ccc(OC)nc3C)c(C)nn12 [PEXACERFONT]
Population Apoptotic (%) [1]: 33% and 47% | Population Fragmented Nuclei (%) [1]: 7% and 5% | Population Healthy Nuclei (%) [1]: 79% and 82% | Population Hoechst High Intensity Objects (%) [1]: 6% and 8% | Population Membrane Permeable-Phenotype (%) [1]: 0% | Population Mitochondria Different-Phenotype (%) [1]: 45% and 61% | Population Mitotic Cells (%) [1]: 66% and 52% | Population Normal (%) [1]: 93% and 91% | Population Pyknosed Nuclei (%) [1]: 13% and 11% | Population Tubulin-Different-Phenotype (%) [1]: 34% and 31% | Total Cell Count [1]: 399 and 314 | Population Apoptotic (%) [2]: 38% and 41% | Population Fragmented Nuclei (%) [2]: 6% and 9% | Population Healthy Nuclei (%) [2]: 75% and 74% | Population Hoechst High Intensity Objects (%) [2]: 8% and 11% | Population Membrane Permeable-Phenotype (%) [2]: 0% and 1% | Population Mitochondria Different-Phenotype (%) [2]: 59% and 75% | Population Mitotic Cells (%) [2]: 61% and 58% | Population Normal (%) [2]: 91% and 88% | Population Pyknosed Nuclei (%) [2]: 17% and 16% | Population Tubulin-Different-Phenotype (%) [2]: 54% and 55% | Total Cell Count [2]: 451 and 321 | Population Apoptotic (%) [3]: 24% and 45% | Population Fragmented Nuclei (%) [3]: 8% and 13% | Population Healthy Nuclei (%) [3]: 79% and 76% | Population Hoechst High Intensity Objects (%) [3]: 3% and 7% | Population Membrane Permeable-Phenotype (%) [3]: 0% | Population Mitochondria Different-Phenotype (%) [3]: 26% and 34% | Population Mitotic Cells (%) [3]: 75% and 54% | Population Normal (%) [3]: 96% and 92% | Population Pyknosed Nuclei (%) [3]: 11% and 9% | Population Tubulin-Different-Phenotype (%) [3]: 21% and 15% | Total Cell Count [3]: 508 and 387 | Population Apoptotic (%) [4]: 37% and 33% | Population Fragmented Nuclei (%) [4]: 6% and 7% | Population Healthy Nuclei (%) [4]: 79% and 78% | Population Hoechst High Intensity Objects (%) [4]: 7% and 13% | Population Membrane Permeable-Phenotype (%) [4]: 1% and 0% | Population Mitochondria Different-Phenotype (%) [4]: 46% and 70% | Population Mitotic Cells (%) [4]: 62% and 66% | Population Normal (%) [4]: 92% and 86% | Population Pyknosed Nuclei (%) [4]: 14% | Population Tubulin-Different-Phenotype (%) [4]: 52% and 48% | Total Cell Count [4]: 612 and 371 | Population Apoptotic (%) [5]: 26% and 41% | Population Fragmented Nuclei (%) [5]: 12% and 10% | Population Healthy Nuclei (%) [5]: 80% | Population Hoechst High Intensity Objects (%) [5]: 2% | Population Membrane Permeable-Phenotype (%) [5]: 0% and 1% | Population Mitochondria Different-Phenotype (%) [5]: 22% and 27% | Population Mitotic Cells (%) [5]: 73% and 58% | Population Normal (%) [5]: 97% | Population Pyknosed Nuclei (%) [5]: 7% and 9% | Population Tubulin-Different-Phenotype (%) [5]: 20% and 19% | Total Cell Count [5]: 816 and 520 | Population Apoptotic (%) [6]: 40% | Population Fragmented Nuclei (%) [6]: 13% and 10% | Population Healthy Nuclei (%) [6]: 77% and 72% | Population Hoechst High Intensity Objects (%) [6]: 7% and 18% | Population Membrane Permeable-Phenotype (%) [6]: 1% and 0% | Population Mitochondria Different-Phenotype (%) [6]: 45% and 53% | Population Mitotic Cells (%) [6]: 59% and 60% | Population Normal (%) [6]: 92% and 81% | Population Pyknosed Nuclei (%) [6]: 9% and 17% | Population Tubulin-Different-Phenotype (%) [6]: 38% and 36% | Total Cell Count [6]: 692 and 390

COc1cc2nc(N3CCN(C(=O)c4ccco4)CC3)nc(N)c2cc1OC.Cl [PRAZOSIN HYDROCHLORIDE]
Population Apoptotic (%) [1]: 32% and 56% | Population Fragmented Nuclei (%) [1]: 10% and 6% | Population Healthy Nuclei (%) [1]: 77% | Population Hoechst High Intensity Objects (%) [1]: 6% | Population Membrane Permeable-Phenotype (%) [1]: 0% | Population Mitochondria Different-Phenotype (%) [1]: 35% and 66% | Population Mitotic Cells (%) [1]: 67% and 43% | Population Normal (%) [1]: 93% | Population Pyknosed Nuclei (%) [1]: 11% and 16% | Population Tubulin-Different-Phenotype (%) [1]: 23% and 22% | Total Cell Count [1]: 448 and 290 | Population Apoptotic (%) [2]: 38% and 55% | Population Fragmented Nuclei (%) [2]: 9% and 5% | Population Healthy Nuclei (%) [2]: 75% and 77% | Population Hoechst High Intensity Objects (%) [2]: 10% and 9% | Population Membrane Permeable-Phenotype (%) [2]: 0% | Population Mitochondria Different-Phenotype (%) [2]: 62% and 61% | Population Mitotic Cells (%) [2]: 61% and 44% | Population Normal (%) [2]: 89% and 90% | Population Pyknosed Nuclei (%) [2]: 14% and 16% | Population Tubulin-Different-Phenotype (%) [2]: 45% and 25% | Total Cell Count [2]: 348 and 404 | Population Apoptotic (%) [3]: 38% and 51% | Population Fragmented Nuclei (%) [3]: 9% | Population Healthy Nuclei (%) [3]: 82% and 80% | Population Hoechst High Intensity Objects (%) [3]: 3% and 5% | Population Membrane Permeable-Phenotype (%) [3]: 0% | Population Mitochondria Different-Phenotype (%) [3]: 25% and 45% | Population Mitotic Cells (%) [3]: 61% and 48% | Population Normal (%) [3]: 96% and 94% | Population Pyknosed Nuclei (%) [3]: 7% and 10% | Population Tubulin-Different-Phenotype (%) [3]: 10% and 16% | Total Cell Count [3]: 660 and 364 | Population Apoptotic (%) [4]: 50% and 54% | Population Fragmented Nuclei (%) [4]: 12% and 11% | Population Healthy Nuclei (%) [4]: 77% and 78% | Population Hoechst High Intensity Objects (%) [4]: 5% | Population Membrane Permeable-Phenotype (%) [4]: 0% and 1% | Population Mitochondria Different-Phenotype (%) [4]: 40% and 42% | Population Mitotic Cells (%) [4]: 50% and 45% | Population Normal (%) [4]: 94% | Population Pyknosed Nuclei (%) [4]: 9% and 10% | Population Tubulin-Different-Phenotype (%) [4]: 32% and 20% | Total Cell Count [4]: 463 and 534 | Population Apoptotic (%) [5]: 36% and 38% | Population Fragmented Nuclei (%) [5]: 17% and 16% | Population Healthy Nuclei (%) [5]: 76% | Population Hoechst High Intensity Objects (%) [5]: 1% and 2% | Population Membrane Permeable-Phenotype (%) [5]: 1% and 0% | Population Mitochondria Different-Phenotype (%) [5]: 16% and 23% | Population Mitotic Cells (%) [5]: 63% and 61% | Population Normal (%) [5]: 98% and 97% | Population Pyknosed Nuclei (%) [5]: 5% and 6% | Population Tubulin-Different-Phenotype (%) [5]: 8% and 9% | Total Cell Count [5]: 1114 and 636 | Population Apoptotic (%) [6]: 33% and 23% | Population Fragmented Nuclei (%) [6]: 17% and 14% | Population Healthy Nuclei (%) [6]: 75% and 78% | Population Hoechst High Intensity Objects (%) [6]: 4% | Population Membrane Permeable-Phenotype (%) [6]: 2% and 1% | Population Mitochondria Different-Phenotype (%) [6]: 32% and 21% | Population Mitotic Cells (%) [6]: 66% and 76% | Population Normal (%) [6]: 95% | Population Pyknosed Nuclei (%) [6]: 7% | Population Tubulin-Different-Phenotype (%) [6]: 17% and 11% | Total Cell Count [6]: 693 and 778
